# Measurements from paper PMC5743405 (International Journal of Oncology, 2017).
# “And” between values parts separate entries of the source, which are not always exact repeats. Equal values may be shown once.
# Legend:
# HTR2C = test: PathHunter β-arrestin; type: cell-based; details: 6 μM
# Summary of the method: (§1)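 Vendor-run (DiscoveRx) PathHunter enzyme fragment complementation. β-Arrestin carries the EA fragment and the receptor carries ED; recruitment restores β-gal activity, read by chemiluminescence (RLU). Agonist % activity = vehicle-subtracted RLU relative to max control ligand (gpcrMAX) or to vehicle (orphanMAX). Antagonist % inhibition = 100% × (1 − vehicle-subtracted sample RLU / vehicle-subtracted EC80 agonist control RLU).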
# nucleolin = test: western blot, JJ012 cells; type: cell-based, human; details: vs untreated control, overnight incubation
# CRHR2 = test: PathHunter β-arrestin; type: cell-based; details: antagonist mode, 6 μM
# Summary of the method: (§2)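 Engineered cells express the receptor fused to one β-galactosidase fragment (ED) and β-arrestin fused to the complementing fragment (EA). Receptor activation recruits β-arrestin, which restores enzyme activity, and this is read by chemiluminescence (RLU). Agonist % activity is 100% × (test − vehicle)/(maximal control ligand − vehicle). Antagonist mode is challenged with an EC80 control agonist, and % inhibition is 100% × (1 − (test − vehicle)/(EC80 − vehicle)). Hits require >30% activity or >35% inhibition, plus a 3×SD RLU margin.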
# CCR5 = test: PathHunter β-arrestin; type: cell-based; details: antagonist mode, 6 μM
# Summary of the method: as §2
# TBXA2R = test: PathHunter β-arrestin; type: cell-based; details: 6 μM
# Summary of the method: (§3)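 β-Arrestin recruitment to GPCR read by β-galactosidase fragment complementation and chemiluminescence. Agonist: % = 100 × (test − vehicle)/(max control ligand − vehicle), hit at >30% and RLU > baseline + 3 SD. Antagonist, against EC80 agonist: % inhibition = 100 × (1 − (test − vehicle)/(EC80 − vehicle)), hit at >35% and RLU < EC80 − 3 SD.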
# CXCR7 = test: PathHunter β-arrestin; type: cell-based; details: antagonist mode, 6 μM
# Summary of the method: as §2
# nuclear receptor = test: PathHunter NHR assays, nhrMAX panel, agonist mode; type: cell-based; details: summary of Table IV
# Summary of the method: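 Enzyme fragment complementation: a ligand-activated NHR moves to the nucleus and recruits a steroid receptor co-activator peptide fusion, restoring β-galactosidase, read by chemiluminescence. Agonist interaction measured over 6 h. Hit requires >30% activity and mean RLU above baseline RLU + 3 × baseline SD.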
# AVPR1A = test: PathHunter β-arrestin; type: cell-based; details: antagonist mode, 6 μM
# Summary of the method: (§4)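 β-Arrestin recruitment assay: the enzyme acceptor is fused to β-arrestin and the ED fragment to the GPCR. Recruitment restores β-galactosidase, read by chemiluminescence. % activity = 100% × (test − vehicle)/(max control ligand − vehicle). % inhibition = 100% × (1 − (test − vehicle)/(EC80 control − vehicle)). An agonist hit needs >30% activity and RLU > baseline + 3×SD. An antagonist hit needs >35% inhibition and RLU < EC80 RLU − 3×SD.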
# FPR1 = test: PathHunter β-arrestin; type: cell-based; details: antagonist mode, 6 μM
# Summary of the method: as §2
# NPFFR1 = test: PathHunter β-arrestin; type: cell-based; details: 6 μM
# Summary of the method: as §1
# MC1R = test: PathHunter β-arrestin; type: cell-based; details: 6 μM
# Summary of the method: as §1
# NPY2R = test: PathHunter β-arrestin; type: cell-based; details: antagonist mode, 6 μM
# Summary of the method: as §1
# P2RY12 = test: PathHunter β-arrestin; type: cell-based; details: 6 μM
# Summary of the method: as §3
# TLR2 = test: RT2 qPCR primer assay, JJ012 cells; type: cell-based, human; details: 1 μg/ml PRP-1
# Summary of the method: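 RNA was extracted, checked by spectrophotometry and reverse-transcribed. Custom RT2 SYBR-Green primer assays were run on three samples in technical triplicate. Ct was normalised to mean GAPDH/ACTB, ΔΔCt taken versus control, and fold change = 2^−ΔΔCt.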
# OPRM1 = test: PathHunter β-arrestin; type: cell-based; details: 6 μM
# Summary of the method: as §3
# TLR6 = test: immunocytochemistry, colocalization with TLR6, JJ012 cells; type: cell-based, human; details: TLR6 yellow (DyLight 550), PRP-1 green (Alexa Fluor 488)
# [1] = tested on: JJ012 chondrosarcoma cells; test: immunocytochemistry, PRP-1 localization; type: cell-based, human; details: PRP-1 antibody, Zenon Alexa Fluor 488; DAPI nuclear stain
# P2RY11 = test: PathHunter β-arrestin; type: cell-based; details: 6 μM
# Summary of the method: as §3
# TET1/2 and SOCS3 = details: human chondrosarcoma; ref previously reported ([8],[9]); cited from earlier work
# CHRM3 = test: PathHunter β-arrestin; type: cell-based; details: 6 μM
# Summary of the method: as §2
# c-Myc = test: RT2 qPCR primer assay, JJ012 cells; type: cell-based, human
# Summary of the method: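 RNA extracted from treated and control JJ012 cells, checked by spectrophotometry and reverse transcribed. SYBR Green qPCR with custom primer assays on three samples in technical triplicates. Ct normalized to the average of GAPDH and ACTB. Fold change vs control by 2^−ΔΔCt, shown as a heat map of average Ct.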
# PROKR1 = test: PathHunter β-arrestin; type: cell-based; details: 6 μM
# Summary of the method: as §3
# GPR109B = test: PathHunter β-arrestin; type: cell-based; details: 6 μM
# Summary of the method: as §1
# HTR2A = test: PathHunter β-arrestin; type: cell-based; details: 6 μM
# Summary of the method: as §1
# CALCR-RAMP2 = test: PathHunter β-arrestin; type: cell-based; details: agonist mode, 6 μM
# Summary of the method: as §4
# NPY1R = test: PathHunter β-arrestin; type: cell-based; details: antagonist mode, 6 μM
# Summary of the method: as §1
# PRLHR = test: PathHunter β-arrestin; type: cell-based; details: antagonist mode, 6 μM
# DRD4 = test: PathHunter β-arrestin; type: cell-based; details: 6 μM
# Summary of the method: as §2
# TLR10 = test: western blot, JJ012 cells; type: cell-based, human; details: vs untreated control, overnight incubation
substance,measurement,setting,value
Proline rich polypeptide 1 [PRP-1],% Activity,HTR2C; agonist mode,1%
same,% Inhibition,HTR2C; antagonist mode,−3%
same,protein expression,nucleolin,no changes in nucleolin protein expression
same,% Inhibition,CRHR2,−2%
same,% Inhibition,CCR5,−2%
same,% Activity,TBXA2R; agonist mode,1%
same,% Inhibition,TBXA2R; antagonist mode,−10%
same,% Inhibition,CXCR7,−2%
same,nuclear receptor agonism,nuclear receptor,neither that this peptide was agonist for orphan receptors (Table III) or agonist/antagonist for nuclear receptor
same,% Inhibition,AVPR1A,−1%
same,% Inhibition,FPR1,−4%
same,% Activity,NPFFR1; agonist mode,3%
same,% Inhibition,NPFFR1; antagonist mode,−3%
same,% Activity,MC1R; agonist mode,−2%
same,% Inhibition,MC1R; antagonist mode,−2%
same,% Inhibition,NPY2R,−2%
same,% Activity,P2RY12; agonist mode,1%
same,% Inhibition,P2RY12; antagonist mode,8%
same,fold upregulation (∆∆Ct),"TLR2; P<0.0001, 2^−∆∆Ct, normalized to GAPDH, ACTB",5.26 fold and > 5 fold
same,gene expression,"TLR2; heat map, vs nontreated control, technical triplicates",high expression
same,% Activity,OPRM1; agonist mode,1%
same,% Inhibition,OPRM1; antagonist mode,−2%
same,colocalization with TLR6,TLR6,nuclear and cytoplasmic colocalization with PRP-1 is demonstrated
same,localization,[1],manifested its presence in the nucleus
same,% Activity,P2RY11; agonist mode,1%
same,% Inhibition,P2RY11; antagonist mode,−12%
same,expression of TET1/2 and SOCS3,TET1/2 and SOCS3,significant upregulation
same,% Activity,CHRM3; agonist mode,2%
same,% Inhibition,CHRM3; antagonist mode,−6%
same,gene expression,"c-Myc; 10 μg/ml PRP-1, heat map, technical triplicates",went down drastically
same,"c-Myc gene expression, dose response","c-Myc; qRT-PCR, 1 and 10 μg/ml",downregulation of its gene expression in dose-response manner
same,% Activity,PROKR1; agonist mode,2%
same,% Inhibition,PROKR1; antagonist mode,−2%
same,% Activity,GPR109B; agonist mode,1%
same,% Inhibition,GPR109B; antagonist mode,−6%
same,% Activity,HTR2A; agonist mode,1%
same,% Inhibition,HTR2A; antagonist mode,−5%
same,% Activity,CALCR-RAMP2,2%
same,% Inhibition,NPY1R,4%
same,% Inhibition,PRLHR,−3%
same,% Activity,DRD4; agonist mode,3%
same,% Inhibition,DRD4; antagonist mode,−2%
same,protein expression,TLR10,no indication of PRP-1 effect
